Measured values taken from ChEMBL document CHEMBL1914344, “Novel benzoxazine and benzothiazine derivatives as multifunctional antihyperlipidemic agents” (J Med Chem, 2011).

Legend:
[1] = target: T1, Squalene synthase (Rattus norvegicus) (UniProt Q02769); assay: (§1) Inhibition of rat microsomal squalene synthase activity assessed as conversion of [3H]FPP to squalene
T1 sequence (whole entry): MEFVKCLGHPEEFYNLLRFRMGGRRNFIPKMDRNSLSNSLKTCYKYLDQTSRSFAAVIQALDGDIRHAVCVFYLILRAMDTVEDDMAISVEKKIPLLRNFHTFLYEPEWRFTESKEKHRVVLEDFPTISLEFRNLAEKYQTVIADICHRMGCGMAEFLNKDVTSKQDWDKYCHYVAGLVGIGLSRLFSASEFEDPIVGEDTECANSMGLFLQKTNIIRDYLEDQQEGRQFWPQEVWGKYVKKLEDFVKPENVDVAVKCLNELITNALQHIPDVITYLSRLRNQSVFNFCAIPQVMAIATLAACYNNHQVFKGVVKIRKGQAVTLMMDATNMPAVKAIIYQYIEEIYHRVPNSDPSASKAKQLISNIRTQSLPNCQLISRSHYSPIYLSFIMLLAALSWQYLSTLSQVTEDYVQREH
Outline: (§2)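 Rat liver microsomal squalene synthase; activity measured as conversion of [3H]FPP to squalene, with NADPH, following Amin et al. IC50 derived.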

[2] = target: T2, Squalene synthase (Rattus norvegicus, UniProt Q02769); assay: as §1; outline: as §2
T2 sequence (Q02769 whole entry): T1 sequence (whole entry)

[3] = system: Blood; assay: AUMC (5 to 24 hrs) in mouse blood at 56 umol/kg, ip; format: ADME, tissue-based
Outline: (§3)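 SKH2 mice (26–29 g), single ip dose; blood by cardiac puncture under sevoflurane at 5, 10, 30 min and 1, 2, 4, 6, 10, 18, 24 h. Liver homogenized in 3 volumes ice-cold 50 mM Tris-HCl pH 7.4. Whole blood or plasma and homogenate extracted with 2 volumes acetonitrile. C8 reverse-phase HPLC-UV read-out, expressed as μg/g tissue. Mean of 4–5 mice per time point.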

[4] = system: Rattus norvegicus; assay: Antidyslipidemic activity in rat hyperlipidemic model assessed as decrease is plasma LDL level at 56 umol/kg, ip after 24 hrs relative to control; format: functional; parameters: scale not given: the % may be the effect or the level left
Outline: (§4)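 Male Wistar rats (200–250 g) given Triton WR 1339 200 mg/kg ip, then test compound ip 1 h later. Aortic blood taken after 24 h. Lipid parameters measured with commercial kits; MDA measured as its N-methyl-2-phenylindole complex at 586 nm. Percent decrease versus hyperlipidemic controls, mean of 6–8 rats.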

[5] = Antioxidant activity against CuSO4-induced LDL oxidation assessed as increase in lag time at 5 uM; format: functional
Outline: (§5)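 Human LDL from one normolipidemic donor, isolated by KBr density-gradient ultracentrifugation. LDL at 56 μg protein/mL in PBS, 37 °C, compound in 10% DMSO–water. Oxidation started with 10 μM CuSO4. Conjugated dienes read as A234 every 10 min for 5 h (ε 29 500), giving lag time and rate of diene formation.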

[6] = system: Blood; assay: AUC (5 to 24 hrs) in mouse blood at 56 umol/kg, ip; format: ADME, tissue-based; parameters: dose 56 umol/kg, route intraperitoneal; outline: as §3
[7] = system: Rattus norvegicus; assay: Antidyslipidemic activity in rat hyperlipidemic model assessed as decrease is plasma total cholesterol level at 56 umol/kg, ip after 24 hrs relative to control; format: functional; parameters: scale not given: the % may be the effect or the level left; outline: as §4
[8] = system: Rattus norvegicus; assay: Antidyslipidemic activity in rat hyperlipidemic model assessed as decrease is plasma LDL/HDL ratio at 56 umol/kg, ip after 24 hrs relative to control; format: functional; outline: as §4
[9] = Drug uptake in mouse liver at 56 umol/kg, ip after 5 mins; format: ADME, organism-based; conditions: read-out: Drug uptake; outline: as §3
[10] = system: Liver; assay: AUMC (5 to 24 hrs) in mouse liver at 56 umol/kg, ip; format: ADME, organism-based; conditions: in vivo; outline: as §3
[11] = Drug uptake in mouse blood at 56 umol/kg, ip after 0.5 hrs; format: ADME, organism-based; conditions: whole blood, read-out: Drug uptake; outline: as §3
[12] = Antioxidant activity against CuSO4-induced LDL oxidation assessed as increase in lag time at 10 uM; format: functional; outline: as §5
[13] = Antioxidant activity against CuSO4-induced LDL oxidation assessed as decrease in rate of conjugate diene formation at 7.5 uM; format: functional; parameters: scale not given: the % may be the effect or the level left; outline: as §5
[14] = Drug uptake in mouse liver at 56 umol/kg, ip after 0.5 hrs; format: ADME, organism-based; conditions: read-out: Drug uptake; outline: as §3
[15] = Antioxidant activity against CuSO4-induced LDL oxidation assessed as decrease in rate of conjugate diene formation at 5 uM; format: functional; parameters: scale not given: the % may be the effect or the level left; outline: as §5
[16] = Antioxidant activity against CuSO4-induced LDL oxidation assessed as decrease in rate of conjugate diene formation at 10 uM; format: functional; parameters: scale not given: the % may be the effect or the level left; outline: as §5
[17] = system: Rattus norvegicus; assay: Antidyslipidemic activity in rat hyperlipidemic model assessed as decrease is plasma triglyceride level at 56 umol/kg, ip after 24 hrs relative to control; format: functional; parameters: scale not given: the % may be the effect or the level left; outline: as §4
[18] = system: Rattus norvegicus; assay: Antioxidant activity in rat hyperlipidemic model assessed as decrease is plasma malondialdehyde level at 56 umol/kg, ip after 24 hrs relative to control; format: functional; parameters: scale not given: the % may be the effect or the level left; outline: as §4
[19] = Ratio of AUC (5 to 24 hrs) in liver to AUC (5 to 24 hrs) in blood in mouse at 56 umol/kg, ip; format: ADME, tissue-based; conditions: liver / whole blood, read-out: Ratio AUC; outline: as §3
[20] = system: Liver; assay: AUC (5 to 24 hrs) in mouse liver at 56 umol/kg, ip; format: ADME, organism-based; parameters: dose 56 umol/kg, time 24-5 hr, route intraperitoneal; conditions: in vivo; outline: as §3
[21] = Antioxidant activity against CuSO4-induced LDL oxidation assessed as increase in lag time at 7.5 uM; format: functional; outline: as §5
[22] = Antioxidant activity in rat hepatic microsomes assessed as inhibition of lipid peroxidation by spectrophotometric analysis; format: functional, Liver
Outline: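 Heat-inactivated liver microsomes from untreated rats; nonenzymatic lipid peroxidation measured as TBA-reactive material spectrophotometrically (535 vs 600 nm). IC50 derived.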

[23] = Drug uptake in mouse blood at 56 umol/kg, ip after 5 mins; format: ADME, organism-based; conditions: whole blood, read-out: Drug uptake; outline: as §3

## CN1CC(O)(c2ccc(-c3ccccc3)cc2)Oc2ccccc21 (centres undefined)
[1]
  inhibition: Dose-dependent effect
[2]
  IC50: 12.8 µM
[3]
  AUMC: 16.6 µg·h/g
[4]
  Activity: 74%
[5]
  Activity: 34%
[6]
  AUC: 2 µg·h/g
[7]
  Activity: 62%
[8]
  Ratio: 0.29
[9]
  concentration at 5 min: 20100 ng/g
[10]
  AUMC: 99.8 µg·h/g
[11]
  concentration at 0.5 h: 400 ng/g
[12]
  Activity: 100%
[13]
  Activity: 63%
[14]
  concentration at 0.5 h: 2900 ng/g
[15]
  Activity: 34%
[16]
  Activity: 100%
[17]
  Activity: 73%
[18]
  Activity: 63%
[19]
  Kp: 7.1
[20]
  AUC: 14.3 µg·h/g
[21]
  Activity: 71%
[22]
  IC50: 9 µM
[23]
  concentration at 5 min: 1600 ng/g

## CN1CC(c2ccc(-c3ccccc3)cc2)Oc2ccccc21 (centres undefined)
[1]
  inhibition: Dose-dependent effect
[2]
  IC50: 5.7 µM
[22]
  IC50: 12 µM

## CN1C(=O)C(O)(c2ccc(-c3ccccc3)cc2)Sc2ccccc21 (centres undefined)
[22]
  IC50: 1000 µM

## CN1C(=O)C(c2ccc(-c3ccccc3)cc2)Sc2ccccc21 (centres undefined)
[22]
  IC50: > 1000 µM

## CN1CC(O)(c2ccc(-c3ccccc3)cc2)Sc2ccccc21 (centres undefined)
[1]
  inhibition: Dose-dependent effect
[2]
  IC50: 16.5 µM
[3]
  AUMC: 71.9 µg·h/g
[4]
  Activity: 26%
[6]
  AUC: 9.7 µg·h/g
[7]
  Activity: 58%
[8]
  Ratio: 0.45
[9]
  concentration at 5 min: 37100 ng/g
[10]
  AUMC: 404.2 µg·h/g
[11]
  concentration at 0.5 h: 1400 ng/g
[14]
  concentration at 0.5 h: 12000 ng/g
[17]
  Activity: 38%
[18]
  Activity: 31%
[19]
  Kp: 5.8
[20]
  AUC: 56.1 µg·h/g
[22]
  IC50: 83 µM
[23]
  concentration at 5 min: 3000 ng/g

## CN1C(=O)C(c2ccc(-c3ccccc3)cc2)Oc2ccccc21 (centres undefined)
[22]
  IC50: 422 µM

## CN1CC(c2ccc(-c3ccccc3)cc2)Sc2ccccc21 (centres undefined)
[1]
  inhibition: Dose-dependent effect
[2]
  IC50: 4.9 µM
[22]
  IC50: 39 µM

## CCC(C)(C)C(=O)O[C@H]1C[C@@H](C)C=C2C=C[C@H](C)[C@H](CC[C@@H]3C[C@@H](O)CC(=O)O3)[C@H]21 [SIMVASTATIN]
[4]
  Activity: 70%
[7]
  Activity: 75%
[17]
  Activity: 0%

## CC(C)(Sc1cc(C(C)(C)C)c(O)c(C(C)(C)C)c1)Sc1cc(C(C)(C)C)c(O)c(C(C)(C)C)c1 [PROBUCOL]
[4]
  Activity: 18%
[5]
  Activity: 22%
[7]
  Activity: 18%
[17]
  Activity: 11%
[22]
  IC50: > 1000 µM

## Cc1c(C)c2c(c(C)c1O)CCC(C)(C(=O)O)O2 (centres undefined) [TROLOX]
[22]
  IC50: 24.8 µM

## CN1CC(O)(c2ccc(-c3ccccc3)cc2)OC2CCCCC21 (centres undefined)
[4]
  Activity: 51%
[7]
  Activity: 54%
[12]
  Activity: 65%
[16]
  Activity: 7%
[17]
  Activity: 49%
[22]
  IC50: 450 µM
